Molecules are shown by their SMILES. Activity calls are given as the source filed them.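 How the source made its calls: active means growth inhibition above 25% in both replicates, a cutoff set 3 SD above the mean; inconclusive means above 25% in only one replicate; inactive means the rest.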

The experiment in a line: S. cerevisiae growth inhibition in permissive medium (OD615), pilot counter-assay for S. cerevisiae lifespan shortening project, permissive growth control (AID 705). The settings on record: OD615, 24 h, at 10 µM, stronger effect = higher value. The method in brief:
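Material: engineered DeaD yeast; compound dosing: one dose 10 µM, DMSO 0.25% final; measure: yeast growth inhibition indicated by reduced 24 h OD615; detection: OD615 turbidity read; incubation: cells pre-grown 4 h, then 24 h compound exposure, 30 °C humidified; medium: permissive synthetic complete medium with raffinose and galactose carbon sources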
Turning to `CC(C)(O)C#Cc1ccc(C(=O)N2CCN(C(=O)c3ccco3)CC2)cc1`, the growth inhibition was -17.3% (inactive).
With `COC(=O)C1=C(C)Nc2nnnn2C1c1ccc(Cl)cc1Cl` (stereo not drawn), the growth inhibition was 2.67% (inactive).
For the molecule `CC(NC(=O)C1CC1)C(c1cccs1)N1CCN(c2ccccc2)CC1` (stereo not drawn), the growth inhibition was -6.42% (inactive).
In the case of `O=C(Nc1c(C(=O)NCc2ccco2)cnn1-c1ccccc1)c1ccc(F)cc1`, the growth inhibition is -0.04% (inactive).
Consider `COc1ccc(-n2c(Cc3cccn3C)nnc2SCC(=O)Nc2cccc(Cl)c2)cc1`, for which the growth inhibition is 4.36% (inactive).
As to `CCOC(=O)N1CCN(C(=O)c2ccc3nc4ccsc4c(=O)n3c2)CC1`, the growth inhibition is 5.57% (inactive).
On to `CCC(C)C(=O)Nc1nc2c(s1)C(=O)CC(C)(C)C2` (stereo not drawn), for which the growth inhibition was -16.6% (inactive).
On to `COc1cc2c(cc1OC)CN(C(=O)CSc1nc3[nH]ncc3c(=O)n1-c1ccccc1)CC2`, for which the growth inhibition was 0.33% (inactive).
Turning to `CC(NC(=O)c1cc2c(=O)n(C)c3ccccc3c2n1C)c1ccc2c(c1)OCCO2` (stereo not drawn), the growth inhibition is -5.51% (inactive).
In the case of `O=C(C1CCCN1S(=O)(=O)c1cccc2cccnc12)N1CCn2c1nc1ccccc12` (stereo not drawn) it was -4.09% (inactive); in that of `CCn1c(SCC(=O)Nc2cc(C)ccc2C)nc2c(c1=O)SC(C)C2` (stereo not drawn), -9.3% (inactive).
Turning to `CCOC(=O)c1sc2nc(NC(=O)COc3ccccc3)sc2c1C`, the growth inhibition was -2.58% (inactive).
With `Cc1ccc(-n2ncc3c(N4CCCC(C)C4)ncnc32)c(C)c1` (stereo not drawn), the growth inhibition is -2.59% (inactive).
Regarding `O=C(O)C1C2C=CC3(CN(C4CCCC4)C(=O)C13)O2` (stereo not drawn), the growth inhibition was 1.69% (inactive).
Consider `CCCCSc1nc2c(cnn2-c2ccc(F)cc2)c(=O)[nH]1`, for which the growth inhibition was -7.35% (inactive).
As for `CCCCCn1c(=O)[nH]c2cc(C(=O)NCCN3CCOCC3)ccc2c1=O`, the growth inhibition is -26.4% (inactive).
Turning to `Cc1ccc(-c2cc3nc4c(c(=O)n3[nH]2)CCCC4)cc1`, the growth inhibition was -17% (inactive).
In the case of `CCCOC(=O)c1[nH]c2c(c1C)C(=O)CC(c1cc(OC)c(OC)c(OC)c1)C2` (stereo not drawn) it was -16.2% (inactive).
`COc1cccc(-c2nc3n(n2)C(c2ccccc2Cl)C(C(N)=O)=C(C)N3)c1` (stereo not drawn): the growth inhibition is -7.99% (inactive).
In the case of `Cc1c(NC(=O)c2ccc(Br)o2)c(=O)n(-c2ccccc2)n1C` it was -11.6% (inactive); in that of `COc1ccc(-c2nc(CS(=O)CC(=O)NCc3ccccn3)c(C)o2)cc1` (stereo not drawn), -3.15% (inactive); in that of `CCOc1cc(C2NC(=O)NC(O)(C(F)(F)F)C2C(=O)c2ccccc2)ccc1OC` (stereo not drawn), -0.49% (inactive).
In the case of `CN(CCCNC(=O)c1cn(C)c2ccc(S(=O)(=O)N(C)C)cc2c1=O)c1ccccc1` it was 1.83% (inactive).

Source of the values: PubChem BioAssay.
